Assays:
[1] = biological target: T1, Growth hormone secretagogue receptor type 1 (Homo sapiens, UniProt Q92847); assay: Agonist activity at human GHS-R1a assessed as maximum activation at 10 uM relative to ghrelin by aequorin assay; assay type: functional
How it was run: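 Agonist mode of the hGHS-R1a aequorin bioluminescence assay. Compound tested up to a maximum of 10 μM. Peak response is expressed as maximum % activation relative to ghrelin. Values are means of two or three experiments.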

[2] = biological target: T1, Growth hormone secretagogue receptor type 1; assay: Inhibition of human GHS-R1a
[3] = biological target: T1, Growth hormone secretagogue receptor type 1; assay: Inhibition of human GHS-R1a at 6.25 uM
[4] = biological target: T1, Growth hormone secretagogue receptor type 1; assay: Antagonist activity at human GHS-R1a expressed in HEK293 cells assessed as inhibition of ghrelin-stimulated intracellular calcium mobilization; assay type: functional, cell-based
[5] = biological target: T1, Growth hormone secretagogue receptor type 1; assay: Displacement of [35S]MK0677 from human GHS-R1a
How it was run: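 Competitive binding at GHS-R1a using [35S]-MK-0677 as the radiolabeled probe. IC50 values are means of two or three experiments.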

[6] = biological target: T2, Beta-3 adrenergic receptor (Homo sapiens, UniProt P13945); assay: Inhibition of human adrenergic beta3 receptor
[7] = biological target: T2, Beta-3 adrenergic receptor; assay: Agonist activity at human adrenergic beta3 receptor; assay type: functional

T1 sequence (Q92847 whole entry): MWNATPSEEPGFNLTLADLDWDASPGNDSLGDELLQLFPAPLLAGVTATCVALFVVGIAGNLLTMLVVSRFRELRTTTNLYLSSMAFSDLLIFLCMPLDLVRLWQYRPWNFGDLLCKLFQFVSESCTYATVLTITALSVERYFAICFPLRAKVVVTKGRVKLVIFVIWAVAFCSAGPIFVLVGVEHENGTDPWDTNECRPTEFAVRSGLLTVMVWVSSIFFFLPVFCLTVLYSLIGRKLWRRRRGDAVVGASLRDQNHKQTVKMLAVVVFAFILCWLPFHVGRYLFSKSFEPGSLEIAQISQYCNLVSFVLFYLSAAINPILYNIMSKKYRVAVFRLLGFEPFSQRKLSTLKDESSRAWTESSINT
T2 sequence (P13945 whole entry): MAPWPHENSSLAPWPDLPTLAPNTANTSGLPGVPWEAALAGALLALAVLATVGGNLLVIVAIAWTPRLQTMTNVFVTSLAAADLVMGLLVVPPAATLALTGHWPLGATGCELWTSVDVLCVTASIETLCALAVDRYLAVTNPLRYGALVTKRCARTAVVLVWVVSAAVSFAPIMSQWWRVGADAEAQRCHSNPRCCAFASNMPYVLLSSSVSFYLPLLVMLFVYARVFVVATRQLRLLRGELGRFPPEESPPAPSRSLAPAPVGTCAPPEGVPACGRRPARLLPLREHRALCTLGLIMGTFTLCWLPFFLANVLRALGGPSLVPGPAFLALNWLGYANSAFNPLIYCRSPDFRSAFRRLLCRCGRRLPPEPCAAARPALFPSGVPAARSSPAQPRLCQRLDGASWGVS

| SMILES | Activity [1] [%] | IC50 [2] [µM] | also measured |
| --- | --- | --- | --- |
| CC(C)c1ccc(NC(=O)Nc2ccc(S(=O)(=O)Nc3ccc(CC(C)(C)N)cc3)cc2)cc1 | 0 | 0.008 |  |
| CCCCCCNC(=O)Nc1ccc(S(=O)(=O)Nc2ccc(CC(C)(C)NCC(F)(F)F)cc2)cc1 | 1 | 0.682 |  |
| CCCCCCNC(=O)Nc1ccc(S(=O)(=O)Nc2ccc(CC(C)(C)O)cc2)cc1 |  |  | inhibition [3]: 48% |
| CCCNC(=O)Nc1ccc(S(=O)(=O)Nc2ccc(CC(C)(C)N)cc2)cc1 | 1 | 1.65 |  |
| CCCCCCNC(=O)Nc1ccc(S(=O)(=O)Nc2ccc(CCCN)cc2)cc1 | 1 | 0.108 |  |
| CCCCCNC(=O)Nc1ccc(S(=O)(=O)Nc2ccc(CC(C)(C)N)cc2)cc1 | 6 | 0.241 |  |
| Cc1ccccc1NC(=O)Nc1ccc(S(=O)(=O)Nc2ccc(CC(C)(C)N)cc2)cc1 | 1 | 0.161 |  |
| CCCCNC(=O)Nc1ccc(S(=O)(=O)Nc2ccc(CC(C)(C)N)cc2)cc1 | 1 | 0.474 |  |
| CCCCCCNC(=O)Nc1ccc(S(=O)(=O)Nc2ccc(CC(C)(C)NC[C@H](O)COc3ccc(O)cc3)cc2)cc1 |  |  | IC50 [4]: 0.04 µM; IC50 [5]: 0.013 µM |
| CCCCCCNC(=O)Nc1ccc(S(=O)(=O)Nc2ccc(CC(C)(C)CN)cc2)cc1 | 2 | 0.444 |  |
| CCNC(=O)Nc1ccc(S(=O)(=O)Nc2ccc(CC(C)(C)N)cc2)cc1 | 4 | 5.62 |  |
| CCCCCCNC(=O)Nc1ccc(S(=O)(=O)Nc2ccc(CC(C)(C)N)cc2)cc1 | 4 | 0.046 | IC50 [6]: 5.2 µM; EC50 [7]: > 10 µM |
| CC(C)(N)Cc1ccc(NS(=O)(=O)c2ccc(NC(=O)NCc3cccc4ccccc34)cc2)cc1 |  | 0.021 |  |
| CCCCCCNC(=O)Nc1ccc(S(=O)(=O)Nc2ccc(CC)cc2)cc1 |  |  | inhibition [3]: 47% |
| CCCCCCNC(=O)Nc1ccc(S(=O)(=O)Nc2ccc(CC(C)(C)NCC)cc2)cc1 | 1 | 0.03 |  |
| CC(C)NC(=O)Nc1ccc(S(=O)(=O)Nc2ccc(CC(C)(C)N)cc2)cc1 | 1 | 0.846 |  |

| SMILES | Activity [1] [%] | IC50 [2] [µM] | also measured |
| --- | --- | --- | --- |
| Cc1ccc(NC(=O)Nc2ccc(S(=O)(=O)Nc3ccc(CC(C)(C)N)cc3)cc2)cc1 | 3 | 0.077 |  |
| Cc1cccc(NC(=O)Nc2ccc(S(=O)(=O)Nc3ccc(CC(C)(C)N)cc3)cc2)c1 | 3 | 0.069 |  |
| CCCCCCCNC(=O)Nc1ccc(S(=O)(=O)Nc2ccc(CC(C)(C)N)cc2)cc1 | 3 | 0.097 |  |
| CCCCc1ccc(NC(=O)Nc2ccc(S(=O)(=O)Nc3ccc(CC(C)(C)N)cc3)cc2)cc1 | 1 | 0.028 |  |
| CCCCCCNC(=O)Nc1ccc(S(=O)(=O)Nc2cccc(CCN)c2)cc1 | 13 | 0.625 |  |
| CC(C)(N)Cc1ccc(NS(=O)(=O)c2ccc(NC(=O)NC(C)(C)c3cccc4ccccc34)cc2)cc1 |  | 0.002 |  |
| CCCCCCNC(=O)Nc1ccc(S(=O)(=O)Nc2ccc(CCN)cc2)cc1 | 5 | 0.272 |  |
| CC(C)(N)Cc1ccc(NS(=O)(=O)c2ccc(NC(=O)Nc3ccccc3)cc2)cc1 | 1 | 0.263 |  |
| CCc1ccc(NC(=O)Nc2ccc(S(=O)(=O)Nc3ccc(CC(C)(C)N)cc3)cc2)cc1 | 1 | 0.014 |  |
| CCCCCCNC(=O)Nc1ccc(S(=O)(=O)Nc2ccc(CN)cc2)cc1 | 5 | 1.72 |  |
| CCCCCCNC(=O)Nc1ccc(S(=O)(=O)Nc2ccccc2)cc1 |  | 4.3 |  |
| CC(C)(N)Cc1ccc(NS(=O)(=O)c2ccc(NC(=O)NCCc3ccccc3)cc2)cc1 | 1 | 0.138 |  |
| CC(C)(N)Cc1ccc(NS(=O)(=O)c2ccc(NC(=O)Nc3ccc(C(C)(C)C)cc3)cc2)cc1 | 1 | 0.016 |  |
| CCCCCCNC(=O)Nc1ccc(S(=O)(=O)Nc2ccc(CCC(C)(C)N)cc2)cc1 | 3 | 0.31 |  |
| CC(C)(N)Cc1ccc(NS(=O)(=O)c2ccc(NC(=O)NCc3ccccc3)cc2)cc1 | 4 | 0.128 |  |
| CCCCCCNC(=O)Nc1ccc(S(=O)(=O)Nc2cccc(CCCN)c2)cc1 | 51 | 0.429 |  |

Source: ChEMBL document CHEMBL1154292, “Discovery and optimization of novel 4-[(aminocarbonyl)amino]-N-[4-(2-aminoethyl)phenyl]benzenesulfonamide ghrelin receptor antagonists” (Bioorg Med Chem Lett, 2009)
